Common to all, as to format: functional
Common to all, as to details: read-out: DIZ

The test system of one test is Xanthomonas oryzae. In words: Antibacterial activity against Xanthomonas oryzae at 10 ug/disc after 24 hrs by disc diffusion method.
The subject of another test is Pseudomonas fluorescens. Nature of the test: Antibacterial activity against Pseudomonas fluorescens at 10 ug/disc after 24 hrs by disc diffusion method. Summed up:
(§1)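 Disc diffusion assay. Discs were held at 4 °C for 2 h so the compounds could diffuse, then incubated at 28 °C. Inhibition zone diameters were measured in mm after 24 h. Each compound was tested in triplicate.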

A short description of test [1]: Antibacterial activity against Xanthomonas campestris pvs. at 10 ug/disc after 24 hrs by disc diffusion method. Summed up:
as §1

The test system of another test is Escherichia coli. Nature of the test: Antibacterial activity against Escherichia coli at 10 ug/disc after 24 hrs by disc diffusion method. Summed up: as §1
The next test concerns Bacillus subtilis. In words: Antibacterial activity against Bacillus subtilis at 10 ug/disc after 24 hrs by disc diffusion method. In short, it runs like this:
as §1

Turning to `COC(=O)[C@H](CCCCNC(=O)Nc1ccc(Cl)cc1)NC(=O)CCc1nc2ccccc2c(=O)[nH]1`, the zone of inhibition at 10 µg/disc in the test with Xanthomonas oryzae came to 29 mm; with Pseudomonas fluorescens, 29 mm; in test [1], 28 mm; with Escherichia coli, 28 mm; in the test on Bacillus subtilis, 24 mm.

For the compound `COC(=O)[C@H](CCCCNC(=O)OC(C)(C)C)NC(=O)CCc1nc2ccccc2c(=O)[nH]1`, the zone of inhibition at 10 µg/disc was 12 mm in the test on Xanthomonas oryzae; 11 mm in the test on Pseudomonas fluorescens; 12 mm in test [1]; 9 mm with Escherichia coli; 8 mm in the test on Bacillus subtilis.

For `COC(=O)[C@H](CCCCNC(=O)OC(C)(C)C)NC(=O)CCCc1nc2ccccc2c(=O)[nH]1`, the zone of inhibition at 10 µg/disc in the test on Xanthomonas oryzae is 9 mm; with Pseudomonas fluorescens, 8 mm; in test [1] it was 7 mm; in the test with Escherichia coli, 8 mm; in the test with Bacillus subtilis it was 6 mm.

Take `COC(=O)[C@H](CCCCN)NC(=O)CCc1nc2ccccc2c(=O)[nH]1`: the zone of inhibition at 10 µg/disc in the test with Xanthomonas oryzae worked out at 10 mm; in the test with Pseudomonas fluorescens, 10 mm; in test [1] it was 9 mm; in the test with Escherichia coli, 8 mm; with Bacillus subtilis it was 6 mm.

With `COC(=O)[C@H](CCCCN)NC(=O)CCCc1nc2ccccc2c(=O)[nH]1`, the zone of inhibition at 10 µg/disc with Xanthomonas oryzae was 12 mm; in the test with Pseudomonas fluorescens it was 10 mm; in test [1] it was 12 mm; in the test on Escherichia coli it was 9 mm; with Bacillus subtilis, 10 mm.

Turning to `CC(C)(C)OC(=O)NCCCC[C@H](NC(=O)CCc1nc2ccccc2c(=O)[nH]1)C(=O)O`, the zone of inhibition at 10 µg/disc in the test on Xanthomonas oryzae was 14 mm; in the test on Pseudomonas fluorescens, 14 mm; in test [1], 13 mm; in the test with Escherichia coli it was 11 mm; in the test with Bacillus subtilis it was 10 mm.

In the case of `CC(C)(C)OC(=O)NCCCC[C@H](NC(=O)CCCc1nc2ccccc2c(=O)[nH]1)C(=O)O`, the zone of inhibition at 10 µg/disc in the test with Xanthomonas oryzae was 11 mm; in the test with Pseudomonas fluorescens it was 11 mm; in test [1], 12 mm; in the test on Escherichia coli, 10 mm; in the test on Bacillus subtilis, 9 mm.

For `NCCCC[C@H](NC(=O)CCc1nc2ccccc2c(=O)[nH]1)C(=O)O`, the zone of inhibition at 10 µg/disc in the test with Xanthomonas oryzae is 9 mm; with Pseudomonas fluorescens it was 10 mm; in test [1] it was 10 mm; in the test on Escherichia coli it was 9 mm; in the test on Bacillus subtilis, 8 mm.

For the compound `NCCCC[C@H](NC(=O)CCCc1nc2ccccc2c(=O)[nH]1)C(=O)O`, the zone of inhibition at 10 µg/disc with Xanthomonas oryzae worked out at 12 mm; in the test on Pseudomonas fluorescens, 12 mm; in test [1] it was 13 mm; in the test on Escherichia coli, 10 mm; in the test on Bacillus subtilis, 14 mm.

Consider `COC(=O)[C@H](CCCCNC(=O)Nc1ccc(OC)cc1)NC(=O)CCc1nc2ccccc2c(=O)[nH]1`, for which the zone of inhibition at 10 µg/disc in the test on Xanthomonas oryzae amounted to 28 mm; in the test on Pseudomonas fluorescens, 25 mm; in test [1] it was 26 mm; with Escherichia coli, 23 mm; in the test on Bacillus subtilis it was 22 mm.

For the compound `COC(=O)[C@H](CCCCNC(=O)Nc1cccc(F)c1)NC(=O)CCc1nc2ccccc2c(=O)[nH]1`, the zone of inhibition at 10 µg/disc with Xanthomonas oryzae was determined as 36 mm; in the test with Pseudomonas fluorescens, 36 mm; in test [1], 37 mm; with Escherichia coli it was 36 mm; with Bacillus subtilis it was 35 mm.

As for `COC(=O)[C@H](CCCCNC(=O)Nc1ccc(Cl)cc1)NC(=O)CCCc1nc2ccccc2c(=O)[nH]1`, the zone of inhibition at 10 µg/disc in the test with Xanthomonas oryzae is 30 mm; with Pseudomonas fluorescens, 29 mm; in test [1], 28 mm; in the test with Escherichia coli it was 26 mm; in the test with Bacillus subtilis, 25 mm.

Turning to `COC(=O)[C@H](CCCCNC(=O)Nc1ccc(OC)cc1)NC(=O)CCCc1nc2ccccc2c(=O)[nH]1`, the zone of inhibition at 10 µg/disc was found to be 25 mm in the test on Xanthomonas oryzae; 22 mm in the test with Pseudomonas fluorescens; 24 mm in test [1]; 21 mm with Escherichia coli; 20 mm with Bacillus subtilis.

On to `COC(=O)[C@H](CCCCNC(=O)Nc1cccc(F)c1)NC(=O)CCCc1nc2ccccc2c(=O)[nH]1`, for which the zone of inhibition at 10 µg/disc in the test with Xanthomonas oryzae was determined as 35 mm; in the test on Pseudomonas fluorescens, 34 mm; in test [1], 36 mm; in the test with Escherichia coli, 35 mm; with Bacillus subtilis, 36 mm.

With `O=C(CCc1nc2ccccc2c(=O)[nH]1)N[C@@H](CCCCNC(=O)Nc1ccc(Cl)cc1)C(=O)O`, the zone of inhibition at 10 µg/disc is 30 mm in the test on Xanthomonas oryzae; 32 mm with Pseudomonas fluorescens; 30 mm in test [1]; 30 mm with Escherichia coli; 28 mm in the test with Bacillus subtilis.

For the compound `COc1ccc(NC(=O)NCCCC[C@H](NC(=O)CCc2nc3ccccc3c(=O)[nH]2)C(=O)O)cc1`, the zone of inhibition at 10 µg/disc was found to be 28 mm with Xanthomonas oryzae; 27 mm in the test on Pseudomonas fluorescens; 28 mm in test [1]; 25 mm in the test with Escherichia coli; 24 mm in the test on Bacillus subtilis.

Turning to `O=C(CCc1nc2ccccc2c(=O)[nH]1)N[C@@H](CCCCNC(=O)Nc1cccc(F)c1)C(=O)O`, the zone of inhibition at 10 µg/disc in the test on Xanthomonas oryzae came out at 34 mm; in the test with Pseudomonas fluorescens it was 34 mm; in test [1], 33 mm; in the test with Escherichia coli, 35 mm; in the test on Bacillus subtilis, 35 mm.

Turning to `O=C(CCCc1nc2ccccc2c(=O)[nH]1)N[C@@H](CCCCNC(=O)Nc1ccc(Cl)cc1)C(=O)O`, the zone of inhibition at 10 µg/disc worked out at 29 mm in the test on Xanthomonas oryzae; 30 mm with Pseudomonas fluorescens; 28 mm in test [1]; 28 mm in the test on Escherichia coli; 29 mm with Bacillus subtilis.

As for `COc1ccc(NC(=O)NCCCC[C@H](NC(=O)CCCc2nc3ccccc3c(=O)[nH]2)C(=O)O)cc1`, the zone of inhibition at 10 µg/disc in the test with Xanthomonas oryzae was 26 mm; in the test with Pseudomonas fluorescens, 23 mm; in test [1] it was 25 mm; with Escherichia coli, 24 mm; in the test with Bacillus subtilis, 22 mm.

For the compound `O=C(CCCc1nc2ccccc2c(=O)[nH]1)N[C@@H](CCCCNC(=O)Nc1cccc(F)c1)C(=O)O`, the zone of inhibition at 10 µg/disc with Xanthomonas oryzae was 36 mm; in the test with Pseudomonas fluorescens it was 35 mm; in test [1], 34 mm; in the test on Escherichia coli, 36 mm; with Bacillus subtilis, 35 mm.

Take `COC(=O)[C@H](CCCCNC(=S)Nc1ccc(F)cc1C)NC(=O)CCc1nc2ccccc2c(=O)[nH]1`: the zone of inhibition at 10 µg/disc in the test on Xanthomonas oryzae was 34 mm; with Pseudomonas fluorescens, 34 mm; in test [1], 33 mm; with Escherichia coli, 32 mm; in the test on Bacillus subtilis, 33 mm.

With `COC(=O)[C@H](CCCCNC(=S)Nc1ccccc1C)NC(=O)CCc1nc2ccccc2c(=O)[nH]1`, the zone of inhibition at 10 µg/disc in the test with Xanthomonas oryzae is 26 mm; with Pseudomonas fluorescens it was 24 mm; in test [1], 27 mm; with Escherichia coli, 22 mm; with Bacillus subtilis, 23 mm.

With `COC(=O)[C@H](CCCCNC(=S)Nc1cccc(F)c1)NC(=O)CCc1nc2ccccc2c(=O)[nH]1`, the zone of inhibition at 10 µg/disc with Xanthomonas oryzae stood at 35 mm; in the test with Pseudomonas fluorescens it was 36 mm; in test [1] it was 38 mm; in the test on Escherichia coli, 38 mm; in the test with Bacillus subtilis, 36 mm.

For the compound `COC(=O)[C@H](CCCCNC(=S)Nc1ccc(F)cc1C)NC(=O)CCCc1nc2ccccc2c(=O)[nH]1`, the zone of inhibition at 10 µg/disc came out at 32 mm with Xanthomonas oryzae; 33 mm with Pseudomonas fluorescens; 30 mm in test [1]; 33 mm with Escherichia coli; 32 mm with Bacillus subtilis.

As for `COC(=O)[C@H](CCCCNC(=S)Nc1ccccc1C)NC(=O)CCCc1nc2ccccc2c(=O)[nH]1`, the zone of inhibition at 10 µg/disc in the test on Xanthomonas oryzae came out at 24 mm; in the test on Pseudomonas fluorescens, 23 mm; in test [1], 25 mm; in the test with Escherichia coli, 23 mm; with Bacillus subtilis, 22 mm.

As for `COC(=O)[C@H](CCCCNC(=S)Nc1cccc(F)c1)NC(=O)CCCc1nc2ccccc2c(=O)[nH]1`, the zone of inhibition at 10 µg/disc worked out at 36 mm with Xanthomonas oryzae; 33 mm in the test on Pseudomonas fluorescens; 34 mm in test [1]; 35 mm with Escherichia coli; 34 mm in the test with Bacillus subtilis.

Turning to `Cc1cc(F)ccc1NC(=S)NCCCC[C@H](NC(=O)CCc1nc2ccccc2c(=O)[nH]1)C(=O)O`, the zone of inhibition at 10 µg/disc with Xanthomonas oryzae was found to be 35 mm; in the test on Pseudomonas fluorescens, 35 mm; in test [1] it was 34 mm; with Escherichia coli it was 33 mm; with Bacillus subtilis it was 34 mm.

As to `CN[C@@H]1[C@H](O[C@H]2[C@H](O[C@H]3[C@H](O)[C@@H](O)[C@H](N=C(N)N)[C@@H](O)[C@@H]3N=C(N)N)O[C@@H](C)[C@]2(O)C=O)O[C@@H](CO)[C@H](O)[C@H]1O` [STREPTOMYCIN], the zone of inhibition at 10 µg/disc in the test on Pseudomonas fluorescens was 23 mm; in the test on Escherichia coli it was 21 mm; in the test on Bacillus subtilis, 17 mm.

Regarding `CN(C)[C@@H]1C(O)=C(C(N)=O)C(=O)[C@@]2(O)C(O)=C3C(=O)c4c(O)cccc4[C@@](C)(O)[C@H]3C[C@@H]12` [TETRACYCLINE], the values for the zone of inhibition at 10 µg/disc (in the test on Xanthomonas oryzae; in test [1]) were 18 mm and 19 mm, respectively.

Values taken from ChEMBL document CHEMBL1782031, “Urea/thiourea derivatives of quinazolinone-lysine conjugates: synthesis and structure-activity relationships of a new series of antimicrobials” (2011).
